Results as given in ChEMBL document CHEMBL5321217, “Identification of pyrrolo[3',4':3,4]cyclohepta[1,2-d][1,2]oxazoles as promising new candidates for the treatment of lymphomas” (Eur J Med Chem, 2023).
Calls of active or inactive are those of the source. The calls are words filed in the database; no cut-off is given here.

Columns and labels:
NCI-H522 = assay: Antiproliferative activity against human NCI-H522 cells assessed as growth inhibition incubated for 72 hrs by MTT assay; type: functional
NCI-H460 = assay: Antiproliferative activity against human NCI-H460 cells assessed as growth inhibition incubated for 72 hrs by MTT assay; type: functional
CCRF-CEM = assay: Antiproliferative activity against human CCRF-CEM cells assessed as growth inhibition incubated for 72 hrs by MTT assay; type: functional
A549 = assay: Antiproliferative activity against human A549 cells assessed as growth inhibition incubated for 72 hrs by MTT assay; type: functional
HCC 2998 = assay: Antiproliferative activity against human HCC 2998 cells assessed as growth inhibition incubated for 72 hrs by MTT assay; type: functional
HCT-116 = assay: Antiproliferative activity against human HCT-116 cells assessed as growth inhibition incubated for 72 hrs by MTT assay; type: functional
HCT-15 = assay: Antiproliferative activity against human HCT-15 cells assessed as growth inhibition incubated for 72 hrs by MTT assay; type: functional
SF-268 = assay: Antiproliferative activity against human SF-268 cells assessed as growth inhibition incubated for 72 hrs by MTT assay; type: functional
SF-295 = assay: Antiproliferative activity against human SF-295 cells assessed as growth inhibition incubated for 72 hrs by MTT assay; type: functional
SNB-75 = assay: Antiproliferative activity against human SNB-75 cells assessed as growth inhibition incubated for 72 hrs by MTT assay; type: functional
U-251 = assay: Antiproliferative activity against human U-251 cells assessed as growth inhibition incubated for 72 hrs by MTT assay; type: functional
LOX IMVI = assay: Antiproliferative activity against human LOX IMVI cells assessed as growth inhibition incubated for 72 hrs by MTT assay; type: functional
SK-MEL-5 = assay: Antiproliferative activity against human SK-MEL-5 cells assessed as growth inhibition incubated for 72 hrs by MTT assay; type: functional
OVCAR-8 = assay: Antiproliferative activity against human OVCAR-8 cells assessed as growth inhibition incubated for 72 hrs by MTT assay; type: functional
SK-OV-3 = assay: Antiproliferative activity against human SK-OV-3 cells assessed as growth inhibition incubated for 72 hrs by MTT assay; type: functional
786-0 = assay: Antiproliferative activity against human 786-0 cells assessed as growth inhibition incubated for 72 hrs by MTT assay; type: functional
ACHN = assay: Antiproliferative activity against human ACHN cells assessed as growth inhibition incubated for 72 hrs by MTT assay; type: functional
RXF 393 = assay: Antiproliferative activity against human RXF 393 cells assessed as growth inhibition incubated for 72 hrs by MTT assay; type: functional
PC-3 = assay: Antiproliferative activity against human PC-3 cells assessed as growth inhibition incubated for 72 hrs by MTT assay; type: functional
MCF7 = assay: Antiproliferative activity against human MCF7 cells assessed as growth inhibition incubated for 72 hrs by MTT assay; type: functional
Hs-578T = assay: Antiproliferative activity against human Hs-578T cells assessed as growth inhibition incubated for 72 hrs by MTT assay; type: functional
T47D = assay: Antiproliferative activity against human T47D cells assessed as growth inhibition incubated for 72 hrs by MTT assay; type: functional
[1] = Antiproliferative activity against human MINO cells assessed as cell growth inhibition measured after 72 hrs by MTT assay; type: functional, cell-based
Method in brief: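 Lymphoma cells in RPMI-1640 with 20% FBS, seeded at 5,000–10,000 cells/well depending on doubling time. Exposed for 72 h at 37 °C, 5% CO2 to a 1:2 serial dilution from 0 to 10 μM (DMSO ≤0.1%). MTT from a 5 mg/mL stock was added for 4 h, cells were lysed with 25% SDS, and A570 was read against medium-only blanks. IC50 from triplicate assays.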

SU-DHL10 [2] = assay: Antiproliferative activity against human SU-DHL-10 cells assessed as cell growth inhibition measured after 72 hrs by MTT assay; type: functional, cell-based; conditions: SU-DHL10, 72 h
Method in brief: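 Lymphoma cells grown in RPMI-1640 with 20% FBS, seeded at 5,000–10,000 cells/well by doubling time. Doses 0–10 μM, 1:2 serial dilution, DMSO ≤0.1%, 72 h at 37 °C, 5% CO2. MTT (5 mg/mL stock) added for 4 h, SDS lysis, A570 read against medium-only blanks. IC50 from triplicate assays.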

[3] = Cytotoxicity against resting human PBL cells assessed as inhibition of cell growth measured after 72 hrs by MTT assay; type: toxicity, cell-based; conditions: resting human peripheral blood lymphocytes (PBL)
[4] = Cytotoxicity against PHA-induced human PBL cells assessed as inhibition of cell growth measured after 72 hrs by MTT assay; type: toxicity, cell-based; conditions: PHA-induced human peripheral blood lymphocytes (PBL)
Tubulin = assay: Inhibition of tubulin assembly (unknown origin); type: protein-complex assay, Homo sapiens
VL51 [5] = assay: Induction of cell cycle arrest in human VL51 cells assessed as reduction in accumulation of cells at S phase at 1 uM incubated for 24 hrs by PI staining based flow cytometry analysis; type: functional
Method in brief: (§1)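 Seeding in 6-well plates, 2 mL medium: A549 5×10^4, CCRF-CEM 2.5×10^5, VL51 2.0×10^5. 24 h treatment, A549 detached with trypsin-EDTA. Cells fixed in 70% ice-cold ethanol, PI-labelled, analysed by flow cytometry. Mean of two independent experiments.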

VL51 [6] = assay: Induction of cell cycle arrest in human VL51 cells assessed as accumulation of cells at M phase by measuring p-Histone H3 positive cells incubated for 24 hrs by PI staining based flow cytometry analysis; type: functional; conditions: dose 0.5-1 µM
VL51 [7] = assay: Induction of apoptosis in human VL51 cells assessed as increase in apoptotic cells incubated for 48 hrs by annexin V-FITC and PI staining based flow cytometry analysis; type: functional, cell-based; conditions: dose 1-5 µM
Method in brief: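 Cells exposed to several concentrations for 48 h, then stained with annexin V-FITC and PI and read by flow cytometry (FL1/FL3). Apoptotic cells = annexin V-positive plus annexin V/PI double-positive. Mean of three independent experiments.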

VL51 [8] = assay: Induction of cell cycle arrest in human VL51 cells assessed as accumulation of cells at G2/M phase at 1 uM incubated for 24 hrs by PI staining based flow cytometry analysis; type: functional; method in brief: as §1
VL51 [9] = assay: Antiproliferative activity against human VL51 cells assessed as reduction in cell proliferation at 1 uM measured after 72 hrs by MTT assay relative to control; type: functional; set-up: scale not given: the % may be the effect or the level left
Method in brief: (§2)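 Single-dose 1 μM screen in lymphoma cells (RPMI-1640, 20% FBS; 5,000–10,000 cells/well), 72 h at 37 °C, 5% CO2, DMSO ≤0.1%. MTT for 4 h, SDS lysis, absorbance at 570 nm. Proliferation expressed as percent of untreated control.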

[10] = Antiproliferative activity against human MINO cells assessed as reduction in cell proliferation at 1 uM measured after 72 hrs by MTT assay relative to control; type: functional; set-up: scale not given: the % may be the effect or the level left
Method in brief: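 Single-dose screen at 1 μM for 72 h at 37 °C, 5% CO2 (DMSO ≤0.1%). Cells in RPMI-1640 with 20% FBS, seeded at 5,000–10,000 cells/well. MTT added for 4 h, SDS lysis, A570 read with medium-only blanks. Percent proliferation relative to untreated cells, run in triplicate.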

SU-DHL10 [11] = assay: Antiproliferative activity against human SU-DHL-10 cells assessed as reduction in cell proliferation at 1 uM measured after 72 hrs by MTT assay relative to control; type: functional; set-up: scale not given: the % may be the effect or the level left; method in brief: as §2

| SMILES | GI50 (NCI-H522) [nM] | GI50 (NCI-H460) [nM] | GI50 (CCRF-CEM) [nM] | GI50 (A549) [nM] | GI50 (HCC 2998) [nM] | GI50 (HCT-116) [nM] | GI50 (HCT-15) [nM] | GI50 (SF-268) [nM] | GI50 (SF-295) [nM] | GI50 (SNB-75) [nM] | GI50 (U-251) [nM] | GI50 (LOX IMVI) [nM] | GI50 (SK-MEL-5) [nM] | GI50 (OVCAR-8) [nM] | GI50 (SK-OV-3) [nM] | GI50 (786-0) [nM] | GI50 (ACHN) [nM] | GI50 (RXF 393) [nM] | GI50 (PC-3) [nM] | GI50 (MCF7) [nM] | further results |
| --- | --- | --- | --- | --- | --- | --- | --- | --- | --- | --- | --- | --- | --- | --- | --- | --- | --- | --- | --- | --- | --- |
| COc1ccc(Cn2cc3c(c2-c2cc(OC)c(OC)c(OC)c2)CCCc2cnoc2-3)cc1N | 260 | 400 | 440 | 950 | 1660 | 400 | 530 | 1450 | 500 | 380 | 510 | 700 | 1130 | 1570 | 680 | 520 | 690 | 450 | 430 | 420 | GI50 (Hs-578T): 400 nM; GI50 (T47D): 390 nM; IC50 [1]: 400 nM; IC50 (SU-DHL10 [2]): 500 nM; IC50 at 72 h [3]: > 10000 nM; IC50 at 72 h [4]: > 10000 nM; IC50 (Tubulin): 18000 nM; Activity (VL51 [5]): Active; Activity (VL51 [6]): Dose-Dependent Effect; Activity (VL51 [7]): Dose-Dependent Effect; Activity (VL51 [8]): Active; Activity (VL51 [9]): >50%; Activity [10]: >50%; Activity (SU-DHL10 [11]): >50% |
| COc1ccc(Cn2cc3c(c2-c2cc(OC)c(OC)c(OC)c2)CCCc2cnoc2-3)cc1 | 980 | 500 | 410 | 2340 | 1610 | 390 | 480 | 4720 | 510 | 870 | 4470 | 990 | 2000 | 4300 | 4180 | 670 | 900 | 660 | 850 | 440 | GI50 (Hs-578T): 1540 nM; GI50 (T47D): 1850 nM; IC50 [1]: 900 nM; IC50 (SU-DHL10 [2]): 1800 nM; IC50 at 72 h [3]: > 10000 nM; IC50 at 72 h [4]: > 10000 nM; IC50 (Tubulin): > 20000 nM; Activity (VL51 [5]): Active; Activity (VL51 [6]): Dose-Dependent Effect; Activity (VL51 [7]): Dose-Dependent Effect; Activity (VL51 [8]): Active; Activity (VL51 [9]): >50%; Activity [10]: >50%; Activity (SU-DHL10 [11]): >50% |
